Neddyl block: cullin neddylation inhibition; P61081+Q13564; TR-FRET cullin neddylation, biochemical; calls only at 25 µM; hit rate 0.58% among 360,000; in the data active = inhibition above about 36%
RAD54 branch: RAD54 (human) branch migration inhibition; hit rate 0.14% among 360,000; RAD54 Holliday junction branch migration, FAM/BHQ fluorescence; inhibition, % at 10.4 µM; AID 602329;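 active = mean normalized replicate activity at least 40 and at least half of replicates scoring 40 or more; inconclusive = only one of the two criteria met; inactive = mean below 40 and under half of replicates reaching 40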;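 note: 0% = median of neutral control wells and 100% = median of positive control wells; inhibitors cause a drop in the FAM fluorescence signal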
UBC13 polyUb: inhibitors of human UBC13 polyubiquitin chain formation; TR-FRET; P61088; hit rate 0.47% among 330,000; inhibition, % at 20 µM; AID 485273; in the data active = inhibition above about 45%, passing the limit was not always enough; inconclusive = no clear call, values can overlap the other calls
Target sequence (P61088 whole entry, looked up): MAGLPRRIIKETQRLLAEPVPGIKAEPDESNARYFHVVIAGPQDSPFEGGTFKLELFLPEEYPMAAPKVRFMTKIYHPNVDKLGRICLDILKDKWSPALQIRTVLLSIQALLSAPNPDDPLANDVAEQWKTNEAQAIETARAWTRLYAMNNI
Apaf-1 inh: inhibitors of human Apaf-1 apoptosome | O14727 | reconstituted apoptosome caspase-3 activity, DEVD-Rh110 fluorescence | inhibition, % at 20 µM | hit rate 0.71% among 330,000; active = inhibition of at least 40% at 20 µM;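 note: plate controls were DMSO wells for no effect and DEVD-CHO caspase inhibitor wells for full effect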
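Assay system: Apoptosome proteins | Medium: pH 7.5 Hepes buffer with CHAPS, BSA, DTT | Also added: Cytochrome c and DEVD-Rh110 substrate | Times: 30 min plus 50 min, RT | Detection: Rhodamine 110 fluorescence at Ex 480/Em 540 nm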
RAD52 inh: RAD52 (human) annealing inhibition; P43351; recombinant RAD52 DNA annealing, FRET fluorescence; inhibition, % at 18.7 µM; hit rate 0.46% among 360,000;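 active = every replicate showing at least 50% inhibition; inconclusive = mean inhibition at least 50% but not in every replicate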
Target sequence (P43351 whole entry, looked up): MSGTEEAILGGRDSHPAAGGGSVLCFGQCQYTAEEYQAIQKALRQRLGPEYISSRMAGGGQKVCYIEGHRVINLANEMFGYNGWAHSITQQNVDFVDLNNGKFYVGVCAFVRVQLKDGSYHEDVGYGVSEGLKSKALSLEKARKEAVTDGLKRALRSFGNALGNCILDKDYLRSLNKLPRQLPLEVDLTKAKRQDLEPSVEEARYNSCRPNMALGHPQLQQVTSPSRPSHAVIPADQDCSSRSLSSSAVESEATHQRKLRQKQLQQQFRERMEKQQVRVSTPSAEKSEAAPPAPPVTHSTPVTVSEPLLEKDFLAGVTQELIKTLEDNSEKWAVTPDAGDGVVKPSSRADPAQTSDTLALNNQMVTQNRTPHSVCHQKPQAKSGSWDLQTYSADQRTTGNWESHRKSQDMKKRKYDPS
FID counter: fluorescent intercalator displacement, NS3 helicase counter-screen; inhibition, % at 7.9 µM; DNA fluorescent intercalator displacement, fluorescence; hit rate 0.17% among 290,000; in the data active = inhibition above about 37%;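 note: 0% = vehicle and 100% = reference compound; higher means more ethidium bromide displaced from hairpin DNA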
Apaf-1 inh conf: confirmation of Apaf-1 inhibitors | shares compounds with Apaf-1 inh | hit rate 25% among 1,800 | AID 504614 | reconstituted apoptosome, caspase-3 DEVD-Rh110 fluorescence | inhibition, % at 20 µM;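 active = mean inhibition of at least 40% at 20 µM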;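 note: plate controls were DMSO wells for no effect and DEVD-CHO caspase inhibitor control wells for full effect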
Rh110 interf inh: counter-screen for Apaf-1 inhibitors: fluorescence interference | shares compounds with Apaf-1 inh | 1,800 tested, under 10 active | activation (fluorescence interference), % at 20 µM | Rh110 fluorescence interference, quenched caspase reaction;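 active = signal rise of 40% or more at 20 µM, treated as a fluorescence artifact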
Fluor interf inh: Apaf-1 inhibitor counter-screen fluorescence artifact | shares compounds with Apaf-1 inh | fluorescence interference counterscreen, Apaf-1 assay format | IC50, µM | 460 tested, under 10 active | AID 588538; call rule not given here
DNA binding: counter-screen for Rad54 inhibitors: DNA binding compounds | shares compounds with RAD54 branch | hit rate 8% among 460 | AC50, µM (series often up to 35 µM), for the others: at the top dose activity change, negative = DNA binding | Acridine orange-DNA displacement, fluorescence polarization, 20 min;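 active = signal drop giving an AC50 within twice the top valid tested concentration of each sample, actives reach about 35 µM in these data; inactive = activity opposite to expected, plus the rest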;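 note: polarization loss reports compound binding to salmon sperm DNA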
Neddyl inh conf: cullin neddylation inhibition, confirmation; shares compounds with Neddyl block; TR-FRET cullin neddylation biochemical assay; calls only at 25 µM; hit rate 13% among 1,800; in the data active = inhibition above about 40%;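 note: neddylation substrate is the cullin 1 ring ligase complex with SKP2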
DNA binder FP: counter-screen for RAD52 inhibitors: DNA binding compounds | AC50, µM | hit rate 8% among 1,000 | Salmon sperm DNA/acridine orange FP displacement | shares compounds with RAD52 inh;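 active = fitted half-maximal concentration for signal loss at or below twice the highest dose tested, in every separate run, actives reach about 64 µM in these data; inconclusive = runs disagree, or flat partial signal loss, or poor fit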
Starred values were filed as active, the others as inactive; i = inactive; ? = inconclusive; / = no result given; + = active, no number. A selection: hits, their analogues and other compounds. The true share with any hit is near 1.6%.

SMILES	Neddyl block	RAD54 branch	UBC13 polyUb	Apaf-1 inh	RAD52 inh	FID counter	others
COC(=O)[C@H]1[C@H](CO)[C@H]2Cn3c(ccc(-c4cccc(OC)c4)c3=O)[C@@H]1N2C(=O)c1cnccn1	/	5	/	/	1	/
CN1CCC(n2nccc2N)CC1	i	10	0	10	/	4
O=C(Cc1ccccc1)N1CCCCN2[C@@H](CO)[C@@H](c3ccc(-c4ccccc4)cc3)[C@@H]2C1	/	-7	/	/	-9	/
CCN(CC)c1ccc(N=Cc2c(O)n(-c3cc(OC)ccc3OC)c(=O)[nH]c2=O)cc1	i	-29	-31	48*	/	-23	Apaf-1 inh conf=13;Rh110 interf inh=1
CC(C)OC(=O)c1c(N)n(Cc2ccco2)c2nc3ccccc3nc12	/	-10	-7	4	/	-2
Oc1ccc2c3c1O[C@H]1c4[nH]c5ccccc5c4C[C@@]4(O)[C@@H](C2)N(CC2CC2)CC[C@]314	i	5	17	-11	8	/
COc1ccc(CC2=NCCc3cc(OC)c(OC)cc32)cc1OC	/	42	/	/	57*	/	DNA binder FP=i
CC(Cc1ccccc1)NCC(=O)Nc1cc(N(C)C)nc2ccccc12 (stereo unspecified)	i	?	0	-8	11	29	DNA binding=-2%
COCCCNC(=O)c1c(NC(=O)c2ccco2)n(Cc2ccccc2)c2nc3ccccc3nc12	i	-8	20	71*	/	-21	Apaf-1 inh conf=-51;Rh110 interf inh=8;Fluor interf inh=>100
COC(=O)[C@H]1[C@H](CO)[C@H]2Cn3c(ccc(-c4ccccc4)c3=O)[C@@H]1N2CC1CCCCC1	/	-3	/	/	4	/
Nc1c(C(=O)NCC2CCCO2)c2nc3ccccc3nc2n1Cc1ccco1 (stereo unspecified)	/	-15	-27	32	-64	-7
COc1ccc(P2(=O)Nc3ccccc3N2)cc1	i	3	-14	49*	-39	0	Apaf-1 inh conf=21;Rh110 interf inh=8
N=C1c2ccccc2CN1NC(=O)c1ccc(Br)o1	i	7	-2	-3	-9	0
COC(=O)[C@H]1[C@H](CO)[C@H]2Cn3c(ccc(-c4ccccc4)c3=O)[C@@H]1N2CC1CC1	/	-2	/	/	-1	/
COc1ccc(Cc2nccc3cc(OC)c(OC)cc23)cc1OC	i	-9	-25	21	14	-2
c1cncc(C2CCCCN2)c1 (stereo unspecified)	i	-17	-1	-6	-5	0
Cc1ccc(-c2nc(N(C)C3CCN(C)CC3)c3ccccc3n2)cc1	i	96*	15	1	/	69*	DNA binding=-22%
CCNCCNc1ccc([N+](=O)[O-])c2cccnc12	i	56*	-68	0	6	16	DNA binding=-21%
COC(=O)[C@@H]1[C@@H](CO)[C@@H]2Cn3c(ccc(-c4ccccc4F)c3=O)[C@H]1N2C(=O)C1CCC1	/	0	/	/	11	/
O=C(O)[C@@H]1[C@@H](CO)[C@@H]2Cn3c(ccc(-c4cccc(F)c4)c3=O)[C@H]1N2CCc1ccccc1	/	8	/	/	-6	/
COCC(=O)N1[C@@H]2Cn3c(ccc(C4=CCCC4)c3=O)[C@H]1[C@@H](C(=O)OC)[C@@H]2CO	/	8	/	/	-10	/
O=C1C(=O)c2ccccc2-c2ccccc21	i	3	-160	99*	5	11	Apaf-1 inh conf=99*;Rh110 interf inh=5;Fluor interf inh=>100
CC1[C@H]2Cc3ccc(O)cc3[C@]1(C)CCN2C (stereo partly specified)	i	-18	/	/	-7	/
Nc1ccc(C2(c3ccc(N)cc3)CN3CCC2CC3)cc1	i	96*	1	-7	/	2	DNA binding=0%
COc1cc2c(cc1OC)-c1c(OC)c(OC)cc3c1[C@H](C2)N(C)CC3	i	91*	-169	95*	76*	9	Apaf-1 inh conf=96*;Rh110 interf inh=7;Fluor interf inh=>100;DNA binder FP=i
SMILES	Neddyl block	RAD54 branch	UBC13 polyUb	Apaf-1 inh	RAD52 inh	FID counter	others
Nc1ccnn1C1CCNCC1	i	93*	8	-6	/	12	DNA binding=3%
O=c1cc(C2CCNCC2)[nH][nH]1	i	4	0	58*	/	-1	Apaf-1 inh conf=9;Rh110 interf inh=-6
CC(C)CCNC(=O)c1c(N)n(Cc2ccc3c(c2)OCO3)c2nc3ccccc3nc12	/	/	0	90*	/	-7	Apaf-1 inh conf=35;Rh110 interf inh=14
O=C(NC1CN2CCC1CC2)c1cc(Cl)c([N+](=O)[O-])c2nc[nH]c12 (stereo unspecified)	i	56*	-14	1	/	22	DNA binding=-12%
O=C(Cc1ccccn1)N1CCCCN2[C@H](C1)[C@@H](c1ccc(-c3ccccc3F)cc1)[C@@H]2CO	/	1	/	/	-7	/
Cc1ccccc1S(=O)(=O)N1[C@@H]2c3ccc(-c4cccnc4)c(=O)n3C[C@H]1[C@H](CO)[C@H]2C(=O)O	/	-6	/	/	-8	/
CC=Cc1ccc2n(c1=O)C[C@@H]1[C@@H](CO)[C@H](C(=O)OC)[C@H]2N1S(=O)(=O)c1cccc(C)c1 (mixture of isomers)	/	16	/	/	17	/
Cc1nc2c(=O)n(C)c(=O)nc-2n(C)n1	i	/	-23	99*	/	-1	Apaf-1 inh conf=100*;Rh110 interf inh=-3;Fluor interf inh=>100
Nc1c(C(=O)OCC2CCCO2)c2nc3ccccc3nc2n1Cc1cccs1 (stereo unspecified)	/	7	5	56*	/	-20	Apaf-1 inh conf=23;Rh110 interf inh=5
Cn1c(O)c(/C=N/NC(=O)c2ccncc2)c(=O)[nH]c1=S	i	-20	-1	-2	-95	-4
O=C(O)[C@H]1[C@H](CO)[C@H]2Cn3c(ccc(-c4ccc(F)cc4)c3=O)[C@@H]1N2CC1CCCC1	/	/	/	/	-4	/
CC(C)CCn1c(N)c(C(=O)NCc2cccs2)c2nc3ccccc3nc21	/	-4	13	89*	-34	-7	Apaf-1 inh conf=30;Rh110 interf inh=5
CC1(O)CCC2C3CCC4=CC(=O)CCC4=C3C=CC21C (stereo unspecified)	+	6	/	/	-24	/	Neddyl inh conf=i
COc1ccc(-c2nc3ccccc3c(=O)n2-c2ccc(OC)cc2)cc1	i	/	20	-2	-6	-33
COCCNC(=O)c1c(N)n(CCC(C)C)c2nc3ccccc3nc12	/	11	36	82*	/	-19	Apaf-1 inh conf=30;Rh110 interf inh=9

Source: PubChem
